Experimental data reported in ChEMBL document CHEMBL1157011, “8-Sulfonyl-substituted tetrahydro-1H-pyrido[4,3-b]indoles as 5-HT6 receptor antagonists” (Eur J Med Chem, 2010).

Columns and labels:
[1] = target: T1, 5-hydroxytryptamine receptor 6 (Homo sapiens, UniProt P50406); experiment: Antagonist activity at human recombinant 5HT6 receptor expressed in HEK293 cells assessed as inhibition of serotonin-induced cAMP production by LANCE assay relative to serotonin; assay type: functional, cell-based
T1 sequence (P50406 whole entry): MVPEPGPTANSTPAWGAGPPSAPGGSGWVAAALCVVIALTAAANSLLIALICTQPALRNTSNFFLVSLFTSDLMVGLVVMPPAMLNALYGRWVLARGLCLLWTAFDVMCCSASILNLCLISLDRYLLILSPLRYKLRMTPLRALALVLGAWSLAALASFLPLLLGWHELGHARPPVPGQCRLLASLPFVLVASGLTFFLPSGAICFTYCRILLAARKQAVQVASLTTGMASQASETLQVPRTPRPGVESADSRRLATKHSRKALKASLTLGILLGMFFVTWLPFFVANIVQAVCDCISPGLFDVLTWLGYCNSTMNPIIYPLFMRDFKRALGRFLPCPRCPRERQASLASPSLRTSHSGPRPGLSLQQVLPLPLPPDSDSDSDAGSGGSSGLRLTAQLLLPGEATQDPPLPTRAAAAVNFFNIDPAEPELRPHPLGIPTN
How it was run: (§1)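 HEK-293 cells with a tetracycline-inducible (T-Rex) human 5-HT6 receptor, grown in DMEM/10% FBS with blasticidin S and zeocin and induced with tetracycline the day before. Medium was swapped for HBSS with 1 mM MgCl2, 1 mM CaCl2, IBMX and 5 mM HEPES, pH 7.4. Compounds (0.1% DMSO) were added 15 min at RT, then 10 nM serotonin for 30 min. cAMP read by LANCE; 2 independent experiments in duplicate.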

[2] = target: T1, 5-hydroxytryptamine receptor 6; experiment: Antagonist activity at human recombinant 5HT6 receptor expressed in HEK293 cells assessed as inhibition of serotonin-induced cAMP production by LANCE assay; assay type: functional, cell-based; details: read-out: IC50; how it was run: as §1
[3] = target: T1, 5-hydroxytryptamine receptor 6; experiment: Binding affinity to human recombinant 5HT6 receptor by radioligand displacement assay
How it was run: (§2)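 Competitive displacement of the corresponding radioligand, run by an outside contract lab under its internal protocols. Data from one representative experiment in duplicate.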

[4] = target: 5-hydroxytryptamine receptor 7 (Homo sapiens, UniProt P34969); experiment: Binding affinity to 5HT7 receptor by radioligand displacement assay; how it was run: as §2
Sequence of 5-hydroxytryptamine receptor 7 (P34969 whole entry): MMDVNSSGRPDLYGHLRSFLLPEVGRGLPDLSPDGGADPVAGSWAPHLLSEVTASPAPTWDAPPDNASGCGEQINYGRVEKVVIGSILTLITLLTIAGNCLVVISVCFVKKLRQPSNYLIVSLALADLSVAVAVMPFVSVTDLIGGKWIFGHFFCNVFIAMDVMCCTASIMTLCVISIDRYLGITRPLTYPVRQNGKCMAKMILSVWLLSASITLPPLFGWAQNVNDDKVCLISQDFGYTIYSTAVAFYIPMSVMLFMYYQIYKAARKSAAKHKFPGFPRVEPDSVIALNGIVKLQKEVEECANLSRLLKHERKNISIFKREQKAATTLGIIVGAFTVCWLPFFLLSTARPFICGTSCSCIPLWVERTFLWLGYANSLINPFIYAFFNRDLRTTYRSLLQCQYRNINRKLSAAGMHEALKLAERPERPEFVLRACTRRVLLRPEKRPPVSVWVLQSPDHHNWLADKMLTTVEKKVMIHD

[5] = target: T2, 5-hydroxytryptamine receptor 2C (Homo sapiens, UniProt P28335); experiment: Binding affinity to 5HT2C receptor by radioligand displacement assay; how it was run: as §2
T2 sequence (P28335 whole entry): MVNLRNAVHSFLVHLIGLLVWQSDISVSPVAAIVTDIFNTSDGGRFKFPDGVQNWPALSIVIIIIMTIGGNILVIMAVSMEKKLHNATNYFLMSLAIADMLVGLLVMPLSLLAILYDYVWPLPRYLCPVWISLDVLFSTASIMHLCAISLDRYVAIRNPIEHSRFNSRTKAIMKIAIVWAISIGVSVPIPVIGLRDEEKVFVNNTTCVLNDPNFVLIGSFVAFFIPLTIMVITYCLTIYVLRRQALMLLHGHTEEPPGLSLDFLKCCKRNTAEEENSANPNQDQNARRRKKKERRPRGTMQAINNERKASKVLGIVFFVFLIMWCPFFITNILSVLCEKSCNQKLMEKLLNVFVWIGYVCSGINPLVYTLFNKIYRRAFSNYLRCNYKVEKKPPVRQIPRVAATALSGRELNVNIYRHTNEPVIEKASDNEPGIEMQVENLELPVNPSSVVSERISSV

[6] = target: T1, 5-hydroxytryptamine receptor 6; experiment: Binding affinity to human recombinant 5HT6 receptor
[7] = target: T3, 5-hydroxytryptamine receptor 1A (Homo sapiens, UniProt P08908); experiment: Binding affinity to 5HT1A receptor by radioligand displacement assay
T3 sequence (P08908 whole entry): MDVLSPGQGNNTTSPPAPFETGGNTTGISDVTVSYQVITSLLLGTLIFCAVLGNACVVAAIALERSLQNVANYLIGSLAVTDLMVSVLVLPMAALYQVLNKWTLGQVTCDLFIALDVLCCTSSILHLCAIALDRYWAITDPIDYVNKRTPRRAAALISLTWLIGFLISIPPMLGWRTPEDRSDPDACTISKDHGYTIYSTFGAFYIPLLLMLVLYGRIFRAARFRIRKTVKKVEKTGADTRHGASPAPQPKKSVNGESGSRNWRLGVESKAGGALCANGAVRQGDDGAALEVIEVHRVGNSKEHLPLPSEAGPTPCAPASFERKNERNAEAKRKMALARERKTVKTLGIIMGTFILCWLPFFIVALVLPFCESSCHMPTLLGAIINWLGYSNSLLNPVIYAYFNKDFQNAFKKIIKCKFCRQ

[8] = target: 5-hydroxytryptamine receptor 6 (Rattus norvegicus, UniProt P31388); experiment: Binding affinity to rat recombinant 5HT6 receptor
Sequence of 5-hydroxytryptamine receptor 6 (Rattus norvegicus, UniProt P31388) (P31388 whole entry): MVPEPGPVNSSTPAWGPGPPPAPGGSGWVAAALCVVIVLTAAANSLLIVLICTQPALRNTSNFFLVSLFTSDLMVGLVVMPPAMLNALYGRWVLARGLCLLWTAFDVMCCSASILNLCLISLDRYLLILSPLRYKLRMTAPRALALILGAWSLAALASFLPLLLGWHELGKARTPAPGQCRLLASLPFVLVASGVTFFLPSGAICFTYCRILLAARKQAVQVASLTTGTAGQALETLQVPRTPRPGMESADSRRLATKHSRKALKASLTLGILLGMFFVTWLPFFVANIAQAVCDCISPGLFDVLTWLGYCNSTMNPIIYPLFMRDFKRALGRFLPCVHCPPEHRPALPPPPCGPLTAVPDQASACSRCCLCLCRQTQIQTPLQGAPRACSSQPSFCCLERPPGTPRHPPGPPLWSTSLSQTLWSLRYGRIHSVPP

CN1CCc2[nH]c3ccc(S(=O)(=O)c4cccnc4)cc3c2C1 showed an Imax [1] of 100% and an IC50 [2] of 3400 nM.
With CN1CCc2[nH]c3ccc(S(=O)(=O)N(C)C)cc3c2C1 the Imax [1] was 100% and the IC50 [2] was 26000 nM.
In the case of Cc1ccc2c(c1)c1c(n2CCc2ccc(C)nc2)CCN(C)C1 [LATREPIRDINE], the Imax [1] is reported as 100%, the Ki [3] is reported as 34 nM and the Ki [4] is reported as 8 nM. The Ki [5] was 76 nM, the Ki [6] was 26 nM and the Ki [7] was over 100 nM. The Ki [8] was 119 nM.
Cc1ccc(S(=O)(=O)n2c3c(c4cc(S(=O)(=O)c5ccccc5)ccc42)CN(C)CC3)cc1 gave an Imax [1] of 100% and an IC50 [2] of 28000 nM.
O=S(=O)(Nc1cccc(F)c1)c1ccc2[nH]c3c(c2c1)CN(Cc1ccccc1)CC3 gave an Imax [1] of 100% and an IC50 [2] of 3900 nM.
